Screens: PubChem, several laboratories
Ecoli tolC = blocks growth of E. coli BW25113 tolC mutant; OD615; growth inhibition, % at 10 µM (by protocol); 65,000 compounds, 2.2% hits;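 active = growth inhibition at or above a cutoff equal to the mean over every tested compound plus 3 SD, cut at about 60% in these data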;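 also: growth measured after 20 h incubation at 37 °C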
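Test system: E. coli BW25113 ΔtolC::kan bacteria; incubation: 37 °C, 20 h exposure; medium: LB broth supplemented with 50 µg/mL kanamycin; read-out basis: percent growth inhibition; signal: A615 absorbance measurement; compound: 10 µM final, single dose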
E coli WT exp = E. coli BW25113 growth inhibition, expanded screen. OD600 absorbance. growth inhibition, % at 100 µM. 98,000 compounds, 0.15% hits. AID 710;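 active = growth inhibition above about 50% at one test dose, limit read from the data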;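 also: growth measured after 20 h incubation at 37 °C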
CYP2C19 inh = human CYP2C19 inhibition. CYP2C19 Supersomes, luciferin-H EGE luminescence, 30 min. inhibition, % at 5 µM. 96,000 compounds, 21% hits;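 active = CYP2C19 inhibition above a set limit at 5 µM in the primary screen, cut at about 50% in these data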;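 also: plate controls were negative control wells for no effect and 2.5 mM tranylcypromine positive control for full effect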
Target sequence (P33261 whole entry, looked up): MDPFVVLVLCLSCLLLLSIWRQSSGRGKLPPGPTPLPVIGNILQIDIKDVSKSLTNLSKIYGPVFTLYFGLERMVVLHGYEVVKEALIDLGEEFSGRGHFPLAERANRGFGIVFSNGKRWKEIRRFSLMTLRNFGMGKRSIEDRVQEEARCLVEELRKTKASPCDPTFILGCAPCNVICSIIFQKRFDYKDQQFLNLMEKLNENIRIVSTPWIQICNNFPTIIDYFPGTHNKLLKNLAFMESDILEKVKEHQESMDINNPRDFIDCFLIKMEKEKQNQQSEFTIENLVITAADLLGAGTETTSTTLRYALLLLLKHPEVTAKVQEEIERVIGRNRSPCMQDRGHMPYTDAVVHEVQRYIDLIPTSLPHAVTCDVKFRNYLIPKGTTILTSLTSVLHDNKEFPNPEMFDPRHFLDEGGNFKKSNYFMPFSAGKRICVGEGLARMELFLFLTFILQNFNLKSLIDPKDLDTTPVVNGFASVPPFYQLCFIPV
CYP2C19 activ = cytochrome P450 2C19 (human) activation. P33261. 96,000 tested, under 10 active. activation factor at 5 µM. recombinant CYP2C19, luciferin-H EGE luminescence; active compounds read high; 0 = fully inhibited enzyme, 1 = untreated enzyme;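 active = activation factor of at least 2 at 5 µM in the primary screen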;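 also: 0 = wells with 2.5 mM tranylcypromine and 1 = vehicle-only wells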
CYP2C9 inh = inhibitors of human CYP2C9; P11712; CYP2C9 Supersomes, luciferin-H conversion, luminescence; inhibition, % at 5 µM; 96,000 compounds, 20% hits;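 active = blocking of liver enzyme CYP2C9 beyond about 50% at 5 µM, limit read from the data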
CYP2C9 act = CYP2C9 (human) activation; recombinant CYP2C9, luciferin-H conversion, luminescence; active compounds read high; factor 1 = untreated enzyme, 0 = blocked; activation factor at 5 µM; 96,000 compounds, 1.4% hits;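 active = activation factor of 2 or more for CYP2C9 at a 5 µM dose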;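 also: 0 = sulfaphenazole-blocked wells and 1 = vehicle-only wells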
The depositor's hits bear a star; / = no result given. A selection: hits, their analogues and other compounds. The true share with any hit is near 29%.

SMILES	Ecoli tolC	E coli WT exp	CYP2C19 inh	CYP2C19 activ	CYP2C9 inh	CYP2C9 act
COc1ccc(OC)c(C2SCCN2S(=O)(=O)c2cccc(C(F)(F)F)c2)c1 (stereo not drawn)	44.7	-24.0	90.7*	0.1	53.4*	0.5
O=C(Cn1ccsc1=NC(=O)C(F)(F)F)c1ccccc1	/	4.0	56.8*	0.4	35.1	0.6
COc1ccc(-c2nnc(N3CCC(C)CC3)c3ccccc23)cc1	/	-6.0	18.1	0.8	27.0	0.7
C=CCNc1nc(Nc2ccc(OC)cc2)nc(OCC)n1	/	8.0	9.6	0.9	3.0	1
COc1ccc(OC)c(C2C(C(=O)c3cccs3)=C(O)C(=O)N2c2cc(C)on2)c1 (stereo not drawn)	18.0	3.0	17.2	0.8	43.3	0.6
COc1ccc(C(=O)OCC(=O)Nc2cc(C)on2)cc1S(=O)(=O)N1CCOCC1	/	-8.0	-8.8	1.1	-0.4	1
COc1ccc(Oc2cn[nH]c2-c2ccc(O)cc2O)cc1	94.4*	22.0	99.9*	0	98.8*	0
N#C/C(=C\c1ccc(N2CCOCC2)o1)c1nc2ccccc2[nH]1	/	-12.0	8.8	0.9	-29.2	1.3
O=C(CN(Cc1ccco1)C(=O)c1cccc(Cl)c1)Nc1c(Cl)cc(Cl)cc1Cl	/	-7.0	50.8*	0.5	62.4*	0.4
O=C(CN1CCOCC1)NCC12CC3CC(CC(C3)C1)C2	-2.3	-2.0	-1.5	1	2.2	1
Cn1ccnc1SCC(=O)NC1CCCCC1	-7.0	0.0	91.9*	0.1	-4.6	1
CCOC(=O)C1CCN(C(=O)COc2ccc(N(C)S(=O)(=O)c3cccs3)cc2)CC1	10.8	1.0	61.5*	0.4	90.0*	0.1
O=C(NCc1ccncc1)C1CCCCC1	/	7.0	11.9	0.9	41.8	0.6
Cc1ccc(N(C(=O)c2ccccn2)C2(C(=O)NC3CCCC3)CCCCC2)cc1	/	-4.0	37.0	0.6	92.6*	0.1
Cc1cccc(NC(=O)CSc2nnc(-c3ccc(S(=O)(=O)N4CCCC4)cc3)o2)c1	-5.9	3.0	16.6	0.8	66.4*	0.3
Cc1ccc(NC(=O)c2cc(NC(=O)c3ccco3)ccc2N2CCOCC2)cc1Cl	/	-12.0	46.8	0.5	69.3*	0.3
COc1cccc(OC)c1C(=O)Nc1cc(C)on1	/	3.0	5.1	0.9	-10.6	1.1
Cn1c(CNc2nc3ccccc3n2C)nc2ccccc21	-3.9	-5.0	69.7*	0.3	20.6	0.8
Cc1ccccc1/C=c1\s/c(=C\C(=O)C(C)(C)C)[nH]c1=O	/	-1.0	0.7	1	9.4	0.9
O=C(NCCCN1CCOCC1)c1c(O)c2ccccc2[nH]c1=O	4.7	11.0	-10.0	1.1	-10.1	1.1
COc1ccc2nc3c(cc2c1)c(NC(=O)c1cccs1)nn3CC(C)C	78.0*	-15.0	77.6*	0.2	93.4*	0.1
CC(C)(C)OC(=O)N1CCC[C@H]1c1nnc(SCc2ccccc2F)o1	16.7	9.0	60.6*	0.4	59.6*	0.4
CCOc1ccc(S(=O)(=O)NCc2ccc(F)cc2)c2cccnc12	2.9	10.0	50.8*	0.5	-22.2	1.2
Cc1noc(C)c1CSc1nnc2scc(-c3ccc(Cl)cc3)n12	20.4	1.0	8.4	0.9	-10.6	1.1
CCn1nnnc1SCC(=O)Nc1sc(C)c(C)c1C#N	/	-2.0	19.3	0.8	79.0*	0.2
SMILES	Ecoli tolC	E coli WT exp	CYP2C19 inh	CYP2C19 activ	CYP2C9 inh	CYP2C9 act
Cc1ccc(-c2nc(CCN3C(=O)c4ccccc4C3=O)cs2)cc1	/	26.0	52.3*	0.5	30.5	0.7
Cc1ccc(S(=O)(=O)NNC(=O)C2Cc3c(ccc4ccccc34)O2)cc1 (stereo not drawn)	/	2.0	20.0	0.8	55.6*	0.4
COc1ccc(N2CCN(C(=O)C3CCCN(S(=O)(=O)c4cccc5cccnc45)C3)CC2)cc1 (stereo not drawn)	11.5	1.0	65.4*	0.3	-12.2	1.1
Cc1ccc(-c2nnn(CC(=O)N(CC(=O)NC3CCCCC3)c3cnc4ccccc4c3)n2)o1	3.5	/	/	/	/	/
Cc1ccc2c(c1)N(CCC(=O)NC(C)C)C(=O)CO2	/	0.0	14.6	0.9	-22.0	1.2
Cc1ccccc1NS(=O)(=O)c1ccc2[nH]cc(C(=O)NCCCN3CCOCC3)c(=O)c2c1	-10.5	1.0	0.4	1	37.9	0.6
Cc1ccc(-c2nnn(CC(=O)NCCc3ccc4c(c3)OCO4)n2)o1	27.1	0.0	60.0*	0.4	89.2*	0.1
CCOc1cccc(C(=O)Nc2ccccc2N2CCN(C(=O)C(C)C)CC2)c1	8.4	-1.0	76.9*	0.2	94.1*	0.1
Cn1c(=O)oc2cc(S(=O)(=O)Nc3ccc4c(c3)OCO4)ccc21	1.1	5.0	79.6*	0.2	53.4*	0.5
COc1ccc(C2C=C(c3ccccc3)Nc3nc(CCCO)nn32)cc1 (stereo not drawn)	-3.7	2.0	28.5	0.7	66.7*	0.3
CCOC(=O)Cc1csc(NC(=O)COc2ccc(OC)cc2)n1	6.8	6.0	2.9	1	16.4	0.8
CCOC(=O)c1c(NC(=O)CSc2nnc(-c3cccc(C)c3)n2CC)sc(C(C)=O)c1C	/	-4.0	45.1	0.5	94.3*	0.1
C=CCNC(=O)C(=O)c1cccn1-c1ccsc1C(=O)OC	/	-11.0	93.2*	0.1	-1.0	1
CCOC(=O)C1CCCN(C(=O)c2cnn3c(C(F)(F)F)cc(-c4ccccc4)nc23)C1 (stereo not drawn)	18.2	18.0	21.1	0.8	45.6	0.5
S=c1nc(-c2ccc(Br)cc2)oc2c1CCCC2	/	-1.0	-7.3	1.1	1.0	1
Cc1cc(C(=O)O)c(CSCc2cc(C(=O)O)oc2C)o1	/	-8.0	22.3	0.8	-74.6	1.7
COC(=O)NCC(C)OC(=O)Nc1cccc(Cl)c1 (stereo not drawn)	3.1	-5.0	59.0*	0.4	35.4	0.6
COc1ccc(NC(=O)COC(=O)c2c(-c3ccccc3)noc2C)cc1	/	-7.0	52.8*	0.5	27.0	0.7
Cc1ccsc1C(=O)N1CC(=O)Nc2ccccc21	11.7	4.0	23.3	0.8	-7.4	1.1
Cc1ccc(S(=O)(=O)NCCC(=O)Nc2nnc(C)s2)cc1	/	2.0	-7.8	1.1	-14.0	1.1
COC(=O)CN(C#N)c1nc(OC)nc(N(C)C)n1	-29.5	5.0	14.5	0.9	-15.4	1.2
Cc1ccc(S(=O)(=O)N2CCN(CCO)CC2)cc1-c1nnc2c3ccccc3c(C)nn12	-22.5	/	/	/	/	/
